Measurements reported in ChEMBL document CHEMBL5252513, “Identification of a Benzoisoxazoloazepine Inhibitor (CPI-0610) of the Bromodomain and Extra-Terminal (BET) Family as a Candidate for Human Clinical Trials” (J Med Chem, 2016).

Legend:
MV4-11 = experiment: Antitumor activity against human MV4-11 cells xenografted in BALB/c mouse assessed as tumor growth inhibition at 60 mg/kg,po QD for 28 days; assay type: functional; details: MV4-11, 672 h, time 28 day, read-out: TGI
In short: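 Single-agent efficacy in MV-4-11 AML mouse xenograft. Tumor volume (mm3) and percent body-weight change were tracked over the treatment days.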

[1] = molecular target: T1, ATPase family AAA domain-containing protein 2 (Homo sapiens, UniProt Q6PL18); experiment: Binding affinity to ATAD2 bromodomain (unknown origin) incubated for 60 mins by TR-FRET assay
T1 sequence (Q6PL18 whole entry): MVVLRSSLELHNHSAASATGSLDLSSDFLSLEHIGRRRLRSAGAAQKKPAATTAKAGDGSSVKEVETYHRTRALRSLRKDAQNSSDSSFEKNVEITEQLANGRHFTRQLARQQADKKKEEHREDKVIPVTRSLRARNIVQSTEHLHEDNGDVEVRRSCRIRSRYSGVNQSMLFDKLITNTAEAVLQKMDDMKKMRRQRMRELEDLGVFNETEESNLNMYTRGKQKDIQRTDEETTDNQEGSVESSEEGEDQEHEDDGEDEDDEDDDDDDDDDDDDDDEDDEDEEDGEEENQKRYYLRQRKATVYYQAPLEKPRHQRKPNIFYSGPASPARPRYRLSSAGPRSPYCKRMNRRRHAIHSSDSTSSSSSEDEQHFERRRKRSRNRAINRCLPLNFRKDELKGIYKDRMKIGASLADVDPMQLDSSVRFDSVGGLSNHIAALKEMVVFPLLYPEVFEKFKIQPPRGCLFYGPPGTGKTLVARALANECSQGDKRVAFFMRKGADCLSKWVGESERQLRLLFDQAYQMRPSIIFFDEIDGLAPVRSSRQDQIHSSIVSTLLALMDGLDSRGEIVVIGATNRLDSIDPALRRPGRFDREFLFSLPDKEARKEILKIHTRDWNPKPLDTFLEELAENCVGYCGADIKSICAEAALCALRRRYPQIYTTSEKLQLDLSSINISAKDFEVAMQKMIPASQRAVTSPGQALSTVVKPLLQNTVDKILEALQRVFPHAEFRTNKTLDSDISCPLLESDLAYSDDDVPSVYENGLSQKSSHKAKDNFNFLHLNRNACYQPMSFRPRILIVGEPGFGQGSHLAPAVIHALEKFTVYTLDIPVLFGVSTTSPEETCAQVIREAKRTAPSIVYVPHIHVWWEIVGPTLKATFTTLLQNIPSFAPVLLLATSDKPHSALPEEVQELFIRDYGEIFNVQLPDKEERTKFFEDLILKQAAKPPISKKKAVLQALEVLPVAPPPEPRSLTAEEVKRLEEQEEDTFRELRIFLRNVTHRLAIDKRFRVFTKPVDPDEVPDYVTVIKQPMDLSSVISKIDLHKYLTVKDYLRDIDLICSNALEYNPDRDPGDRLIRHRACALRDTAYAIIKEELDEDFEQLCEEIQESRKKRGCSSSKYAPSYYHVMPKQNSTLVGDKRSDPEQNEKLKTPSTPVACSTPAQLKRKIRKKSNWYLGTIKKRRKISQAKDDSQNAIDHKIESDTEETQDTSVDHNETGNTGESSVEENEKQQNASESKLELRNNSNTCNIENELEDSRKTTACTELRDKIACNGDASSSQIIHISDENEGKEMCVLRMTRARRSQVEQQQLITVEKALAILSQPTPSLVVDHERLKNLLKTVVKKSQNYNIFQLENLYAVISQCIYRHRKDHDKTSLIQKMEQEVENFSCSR

IC50 [1]: > 80 µM
SMILES: Cc1noc2c1-c1ccccc1C(c1ccc(Cl)cc1)=N[C@H]2CC(N)=O [PELABRESIB]
inhibition in vivo at 60 mg/kg (MV4-11): 74%
